The record followed here is ChEMBL document CHEMBL1130181, “Importance of the C-1 substituent in classical cannabinoids to CB2 receptor selectivity: synthesis and characterization of a series of O,2-propano-delta 8-tetrahydrocannabinol analogs” (J Med Chem, 1997).

The target in assay [1] is Cannabinoid receptor (Homo sapiens) (UniProt P34972+P21554). Put plainly: Ratio of binding affinities in cannabinoid CB1 receptor against cannabinoid CB2 receptor. In kind it is protein assay. In a few lines:
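Ratio of Ki values. CB1 Ki from displacement of 1 nM [3H]CP-55,940 in whole-brain P2 membranes. CB2 Ki from the same radioligand on CHO cells expressing cloned human CB2. Both Ki values from […].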

In a further assay the target is Cannabinoid receptor 1 (Rattus norvegicus, UniProt P20272). As to the kind of experiment: Binding affinity for cannabinoid receptor 1.
Cannabinoid receptor 1, sequence (P20272 whole entry): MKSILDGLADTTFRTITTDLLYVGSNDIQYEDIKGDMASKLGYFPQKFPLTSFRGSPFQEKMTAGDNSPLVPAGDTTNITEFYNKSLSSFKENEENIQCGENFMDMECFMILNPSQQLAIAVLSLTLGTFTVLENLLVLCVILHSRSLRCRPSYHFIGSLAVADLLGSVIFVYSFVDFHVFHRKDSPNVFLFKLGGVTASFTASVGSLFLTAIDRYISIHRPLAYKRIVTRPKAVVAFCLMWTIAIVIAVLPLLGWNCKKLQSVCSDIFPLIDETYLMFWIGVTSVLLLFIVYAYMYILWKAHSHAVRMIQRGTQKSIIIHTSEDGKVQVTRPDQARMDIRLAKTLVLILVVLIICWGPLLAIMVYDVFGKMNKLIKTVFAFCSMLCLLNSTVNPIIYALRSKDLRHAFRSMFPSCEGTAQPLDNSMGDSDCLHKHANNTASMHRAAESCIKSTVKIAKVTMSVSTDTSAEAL
For assay [2], the species on record is Mus musculus. As to the kind of experiment: Inhibition of electrically-evoked contractions of mouse vas deferens. The assay is classed as functional. The procedure, abridged:
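Mouse isolated vas deferens; response is drug-induced inhibition of electrically evoked contractions. Drugs mixed with 2 parts Tween 80 by weight and dispersed in 0.9% saline. EC50 with 95% confidence limits from nonlinear regression of log concentration–response curves.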

For assay [3], the species on record is Mus musculus. Put plainly: Dissociation constant of SR-141716A determined in the presence using mouse vas deferens. In kind it is functional. The procedure, abridged: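 Mouse isolated vas deferens, electrically evoked contractions; agonist concentration–response curves run with SR-141716A at 31.62 nM or with Tween 80 vehicle. Kd from (x−1)=B/Kd, where x is the dose ratio. Dose ratios and 95% confidence limits by symmetrical (2+2) dose parallel line assay, using agonist concentration pairs on the steepest part of each curve.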

The subject of assay [4] is Mus musculus. Put plainly: Rectal temperature in the mouse model, following intravenous administration of the compound(60 mg/kg), in the tail vein. The assay is classed as functional. In a few lines:
(§1)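 Mice dosed by tail-vein iv injection in 1:1:18 emulphor:ethanol:saline, 0.1 mL/10 g body weight. Tetrad scored for spontaneous activity, tail-flick antinociception, rectal temperature and ring immobility. Values reported as ED50 ± SE from ALLFIT analysis, or as percent effect (temperature change for RT) at the stated dose (mg/kg).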

For assay [5], the system named is Mus musculus. Put plainly: Rectal temperature in the mouse model, following intravenous administration (30 mg/kg), in the tail vein. In kind it is functional. In a few lines:
as §1

Assay [6] has as its system Mus musculus. Put plainly: Rectal temperature in the mouse model, following intravenous administration of the compound, in the tail vein.at the dose (100 mg/kg). In kind it is functional. The procedure, abridged: as §1

pEC50, pKd, pKi: −log10 of the molar value.

Cannabinoid receptor (Homo sapiens), sequence (P21554 whole entry, looked up): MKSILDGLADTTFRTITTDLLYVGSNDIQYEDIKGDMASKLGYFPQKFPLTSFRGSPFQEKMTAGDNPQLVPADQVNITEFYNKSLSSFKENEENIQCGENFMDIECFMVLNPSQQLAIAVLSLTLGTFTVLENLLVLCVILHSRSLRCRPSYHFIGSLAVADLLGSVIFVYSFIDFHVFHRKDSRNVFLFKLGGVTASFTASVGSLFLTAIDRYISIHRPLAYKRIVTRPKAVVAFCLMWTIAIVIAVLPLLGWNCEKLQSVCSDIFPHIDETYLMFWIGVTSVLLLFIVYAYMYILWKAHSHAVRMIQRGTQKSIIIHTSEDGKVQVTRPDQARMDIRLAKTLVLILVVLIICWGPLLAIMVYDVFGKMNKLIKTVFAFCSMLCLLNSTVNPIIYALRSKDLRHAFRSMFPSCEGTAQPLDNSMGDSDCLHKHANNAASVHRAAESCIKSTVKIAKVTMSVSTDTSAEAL
Cannabinoid receptor (Homo sapiens), sequence (P34972 whole entry, looked up): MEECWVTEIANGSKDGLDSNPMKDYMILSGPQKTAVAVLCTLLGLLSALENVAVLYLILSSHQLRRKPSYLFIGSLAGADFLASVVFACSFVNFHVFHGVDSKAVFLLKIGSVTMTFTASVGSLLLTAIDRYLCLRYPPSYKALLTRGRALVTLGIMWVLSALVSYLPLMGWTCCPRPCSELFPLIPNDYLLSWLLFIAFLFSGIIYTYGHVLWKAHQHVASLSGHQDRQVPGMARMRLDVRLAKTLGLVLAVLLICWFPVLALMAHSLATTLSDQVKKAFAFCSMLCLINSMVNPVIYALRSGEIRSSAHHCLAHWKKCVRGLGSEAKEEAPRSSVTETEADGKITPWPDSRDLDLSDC

Usually pKi stands for the negative decadic logarithm of the Ki, by convention in mol/L. As a reminder, the pEC50 is −log10 of the EC50, conventionally taken in molar units. Read a low pEC50 as a high EC50. What is called pKd is the negative decadic logarithm of the Kd, by convention in mol/L. The low end stands for a high Kd, the high end for a low Kd. Regarding `CCCCCc1cc2c(c3c1CCCO3)C1CC(=O)CC[C@H]1C(C)(C)O2` (stereo partly drawn), the Ratio in assay [1] was 3.9. This molecule showed a negative-log Ki (pKi) at Cannabinoid receptor 1 of 7.05. The pEC50 in the assay filed under Mus musculus [2] is 8.14. This molecule also had a pKd in the assay listed under Mus musculus [3] of 8.76. The molecule further displayed a Temperature in the assay with Mus musculus [4] of -2.9 °C.

For `CCCCCc1cc2c(c3c1CCCO3)C1C[C@@H](O)CC[C@H]1C(C)(C)O2` (stereo partly drawn), the negative-log EC50 (pEC50) in the assay filed under Mus musculus [2] is 7.08. The molecule further gave a pKd in the assay listed under Mus musculus [3] of 8.78.

Turning to `C=C1CC[C@@H]2C(C1)c1c(cc(CCCCC)c3c1OCCC3)OC2(C)C` (stereo partly drawn), in assay [1], the Ratio came out at 4.4. In the assay with Mus musculus [5], the Temperature was -3.6 °C. Moreover, in the assay listed under Mus musculus [2], the pEC50 is 7.54. The pKd in the assay filed under Mus musculus [3] was 8.60.

Regarding `CCCCCc1cc2c(c3c1CCCO3)C1C[C@H](O)CC[C@H]1C(C)(C)O2` (stereo partly drawn), the negative logarithm of the EC50 (pEC50) in the assay filed under Mus musculus [2] is 8.08. The molecule also gave a pKd in the assay listed under Mus musculus [3] of 8.78.

For the molecule `CCCCCc1cc2c(c3c1CCCO3)C1CC=CC[C@H]1C(C)(C)O2` (stereo partly drawn), the Ratio in assay [1] was found to be 2.8. The molecule also showed a negative-log Ki (pKi) on Cannabinoid receptor 1 of 6.44. This molecule also showed a pEC50 in the assay listed under Mus musculus [2] of 7.78. The negative logarithm of the Kd (pKd) in the assay listed under Mus musculus [3] was 8.53. In the assay on Mus musculus [6], this molecule had a Temperature of -1.2 °C.
